This passage reports viability and IC50 results from ChEMBL document CHEMBL1221316, “Synthesis of new oxathiazinane dioxides and their in vitro cancer cell growth inhibitory activity” (Bioorg Med Chem Lett, 2010).

SMILES strings stand for the structures.

For assay [1], the system named is SK-BR-3. Description: Cytotoxicity against human SKBR3 cells assessed as cell viability at 50 uM after 72 hrs by MTS assay. Particulars: SK-BR-3, 72 h, read-out: Activity. Format: functional. Summed up: (§1)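 SKBR3 breast cancer cells were exposed to compound for 72 h. Viability was measured by MTS and reported as % viability at each of five concentrations: 6.25, 12.5, 25, 50 and 100. A viability-versus-concentration plot was also made.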
On the technique in general: Tetrazolium assays rely on reduction of a dye to a coloured formazan, in cell work by metabolically active cells.

For assay [2], the system named is SK-BR-3. Description: Cytotoxicity against human SKBR3 cells assessed as cell viability at 100 uM after 72 hrs by MTS assay. Format: functional. As to conditions: SK-BR-3, 72 h, read-out: Activity. Summed up:
as §1

Assay [3] has as its system SK-BR-3. In words: Cytotoxicity against human SKBR3 cells assessed as cell viability at 12.5 uM after 72 hrs by MTS assay. Format: functional. Particulars: SK-BR-3, 72 h, read-out: Activity. Summed up: as §1
In assay [4] the test system is SK-BR-3. Description: Cytotoxicity against human SKBR3 cells assessed as cell viability at 6.25 uM after 72 hrs by MTS assay. Format: functional. As to conditions: SK-BR-3, 72 h, read-out: Activity. In outline: as §1
The test system of assay [5] is SK-BR-3. Description: Cytotoxicity against human SKBR3 cells assessed as cell viability at 25 uM after 72 hrs by MTS assay. As to conditions: SK-BR-3, 72 h, read-out: Activity. Format: functional. In outline: as §1
Assay [6] concerns SK-BR-3. In words: Cytotoxicity against human SKBR3 cells after 72 hrs by MTS assay. As to conditions: SK-BR-3, 72 h. Format: functional, cell-based. Summed up:
as §1

As to `O=S1(=O)COC[C@@H](COCc2ccccc2)N1`, in assay [1], the viability at 50 µM was 80%. In addition, in assay [2], the viability at 100 µM came to 16%. Besides, the viability at 12.5 µM in assay [3] was 100%. Moreover, in assay [4], the viability at 6.25 µM is 100%. For the same molecule, the viability at 25 µM in assay [5] worked out at 100%.

For `O=S1(=O)COC[C@H](COCc2ccccc2)N1`, the viability at 50 µM in assay [1] is 51%. The viability at 100 µM in assay [2] worked out at 22%. In addition, the viability at 12.5 µM in assay [3] is 94%. Also, in assay [4], the viability at 6.25 µM amounted to 100%. For the same molecule, in assay [5], the viability at 25 µM was 78%.

For `O=S1(=O)COC[C@@H](COCc2ccc(-c3ccccc3)cc2)N1`, the viability at 50 µM in assay [1] worked out at 44%. In addition, the viability at 100 µM in assay [2] turned out to be 46%. In addition, the viability at 12.5 µM in assay [3] was determined as 75%. Further, the viability at 6.25 µM in assay [4] was 75%. For the same molecule, the viability at 25 µM in assay [5] worked out at 75%.

Usually IC50 stands for the midpoint of a concentration-inhibition curve. For the molecule `O=S1(=O)COC[C@@H](COCc2ccc(-c3ccc(CBr)cc3)cc2)N1`, the viability at 50 µM in assay [1] was 10%. Also, the viability at 100 µM in assay [2] is 10%. Moreover, the viability at 12.5 µM in assay [3] was determined as 34%. Moreover, in assay [6], the IC50 turned out to be 10 µM. Besides, in assay [4], the viability at 6.25 µM came to 66%. Besides, the viability at 25 µM in assay [5] was 10%.

In the case of `O=S1(=O)COC[C@H](COCc2ccc(-c3ccc(CBr)cc3)cc2)N1`, the viability at 50 µM in assay [1] amounted to 18%. The viability at 100 µM in assay [2] turned out to be 20%. The viability at 12.5 µM in assay [3] is 81%. For the same molecule, inhibition in assay [6] was half-maximal at 10 µM (IC50). Moreover, in assay [4], the viability at 6.25 µM amounted to 99%. The viability at 25 µM in assay [5] stood at 26%.

For the molecule `O=S1(=O)COC[C@@H](COCc2ccccc2)N1Cc1ccccc1`, the viability at 50 µM in assay [1] stood at 83%. Also, the viability at 100 µM in assay [2] amounted to 82%. In addition, the viability at 12.5 µM in assay [3] was 82%. The viability at 6.25 µM in assay [4] came to 89%. In addition, the viability at 25 µM in assay [5] was 88%.

As for `O=S1(=O)COC[C@H](COCc2ccccc2)N1Cc1ccccc1`, the viability at 50 µM in assay [1] was 87%. For the same molecule, the viability at 100 µM in assay [2] was determined as 96%. Besides, the viability at 12.5 µM in assay [3] was found to be 80%. The viability at 6.25 µM in assay [4] stood at 81%. In assay [5], the viability at 25 µM came to 82%.

`CCCCCCCC/C=C\CCCCCCCCOC[C@@H]1COCS(=O)(=O)N1Cc1ccccc1`: the viability at 50 µM in assay [1] amounted to 100%. In assay [2], the viability at 100 µM is 100%. Moreover, the viability at 12.5 µM in assay [3] came out at 100%. The viability at 6.25 µM in assay [4] was 100%. In addition, in assay [5], the viability at 25 µM was found to be 99%.

In the case of `CCCCCCCC/C=C\CCCCCCCCOC[C@H]1COCS(=O)(=O)N1Cc1ccccc1`, in assay [1], the viability at 50 µM worked out at 82%. Moreover, in assay [2], the viability at 100 µM was 96%. For the same molecule, the viability at 12.5 µM in assay [3] is 81%. In assay [4], the viability at 6.25 µM was 71%. Besides, the viability at 25 µM in assay [5] came to 81%.

`O=S1(=O)COC[C@@H](COCc2ccc(F)cc2)N1Cc1ccccc1`: the viability at 50 µM in assay [1] came out at 99%. In addition, in assay [2], the viability at 100 µM stood at 96%. Moreover, the viability at 12.5 µM in assay [3] worked out at 86%. Besides, in assay [4], the viability at 6.25 µM is 93%. In addition, the viability at 25 µM in assay [5] is 88%.

With `COc1cccc(COC[C@@H]2COCS(=O)(=O)N2Cc2ccccc2)c1`, the viability at 50 µM in assay [1] worked out at 96%. In assay [2], the viability at 100 µM stood at 89%. Further, the viability at 12.5 µM in assay [3] is 100%. In assay [4], the viability at 6.25 µM was 100%. In assay [5], the viability at 25 µM was 100%.

As to `O=C(OC[C@@H]1COCS(=O)(=O)N1Cc1ccccc1)c1ccccc1`, the viability at 50 µM in assay [1] amounted to 89%. Further, the viability at 100 µM in assay [2] was determined as 100%. In addition, the viability at 12.5 µM in assay [3] stood at 98%. Also, the viability at 6.25 µM in assay [4] came to 81%. For the same molecule, the viability at 25 µM in assay [5] is 88%.

Take `CN1[C@H](COCc2ccccc2)COCS1(=O)=O`: the viability at 50 µM in assay [1] worked out at 83%. The viability at 100 µM in assay [2] was 82%. In addition, the viability at 12.5 µM in assay [3] was 81%. For the same molecule, the viability at 6.25 µM in assay [4] turned out to be 85%. Besides, the viability at 25 µM in assay [5] came out at 88%.

Consider `CCCCCCCC/C=C\CCCCCCCCOC[C@@H]1COCS(=O)(=O)N1C`, for which the viability at 50 µM in assay [1] came to 65%. For the same molecule, the viability at 100 µM in assay [2] came out at 65%. Moreover, the viability at 12.5 µM in assay [3] was 71%. Moreover, in assay [4], the viability at 6.25 µM stood at 72%. For the same molecule, the viability at 25 µM in assay [5] came out at 65%.

`CN1[C@H](COCc2ccc(-c3ccccc3)cc2)COCS1(=O)=O`: in assay [1], the viability at 50 µM amounted to 61%. In addition, the viability at 100 µM in assay [2] was 52%. Moreover, the viability at 12.5 µM in assay [3] came out at 66%. Besides, in assay [4], the viability at 6.25 µM came out at 89%. Also, in assay [5], the viability at 25 µM stood at 60%.

For `CN1[C@H](COCc2ccc3ccccc3c2)COCS1(=O)=O`, the viability at 50 µM in assay [1] is 74%. Moreover, in assay [2], the viability at 100 µM was 74%. In addition, in assay [3], the viability at 12.5 µM was 82%. Besides, in assay [4], the viability at 6.25 µM amounted to 81%. For the same molecule, the viability at 25 µM in assay [5] came to 73%.
